Reference: ChEMBL document CHEMBL4414577, “Discovery of Pyrrolo[2,3-b]pyridine (1,7-Dideazapurine) Nucleoside Analogues as Anti-Trypanosoma cruzi Agents” (J Med Chem, 2019)
Calls of active or inactive are those of the source. No cut-off for these calls is given here.

Assays:
[1] = Drug metabolism in mouse liver microsomes assessed as CYP450-mediated metabolism by measuring parent compound remaining at 5 uM measured immediately in presence of NADPH by UPLC-MS analysis; format: ADME; conditions: read-out: Stability
In short: (§1)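 Compound incubated with male mouse, rat, dog or pooled human S9 fractions, with NADPH (phase I) or […], sampled at 0, 15, 30 and 60 min. Read-out is percent parent remaining. Two independent experiments of two biological replicates; diclofenac and fluconazole used as assay controls.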

Cytochrome P450 = Cytochrome P450 (Homo sapiens, UniProt P04798+P05177+P05181+P08684+P10632+P10635+P11509+P11712+P13584+P20813+P20815+P20853+P24462+P24903+P33260+P33261+P51589+P78329+P98187+Q02928+Q08477+Q16678+Q16696+Q5TCH4+Q6VVX0+Q7Z449+Q8TAV3+Q96SQ9+Q9HB55); experiment: Drug metabolism in human liver S9 fraction assessed as CYP450-mediated metabolism by measuring parent compound remaining at 5 uM incubated for 60 mins in presence of NADPH by UPLC-MS analysis; format: ADME, subcellular; conditions: read-out: Stability; in short: as §1
[2] = Toxicity in Swiss Webster mouse infected with Trypanosoma cruzi Y trypomastigotes assessed as body weight loss at 25 mg/kg, po administered twice daily via gavage for 5 days starting from 5 days post-infection and measured daily up to 40 days post-infection; format: organism-based; conditions: in vivo
In short: (§2)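 Male Swiss Webster mice were infected i.p. with 10⁴ Y-strain trypomastigotes and treated by oral gavage for 5 days from 5 dpi. Regimens were 25 mg/kg b.i.d. (10% EtOH/citrate vehicle) or benznidazole 100 mg/kg s.i.d. Body weight and visual clinical signs were monitored, with daily mortality checks up to 40 dpi. There were six mice per group.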

[3] = Selectivity index, ratio for EC50 for human MRC5 SV2 cells to EC50 for Trypanosoma cruzi Tulahuen CL2 amastigotes infected in human MRC5 SV2 cells; format: toxicity, cell-based; conditions: read-out: Ratio EC50
Trypanosoma cruzi [4] = experiment: In vivo antitrypanosomal activity against Trypanosoma cruzi Y trypomastigotes infected in Swiss mouse assessed as reduction in parasitemia at 25 mg/kg, po administered twice daily for 5 days with 2 days interval for 3 cycles and measured up to 30 days post-infection by light microscopy; format: functional, organism-based
In short: (§3)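 Male Swiss Webster mice infected i.p. with 10⁴ Y-strain bloodstream trypomastigotes; six per group. Oral gavage from 5 dpi for 15 days (three 5-day rounds, 2 days off): test compound 25 mg/kg b.i.d., benznidazole 100 mg/kg s.i.d. Parasites counted in 5 μL tail blood to 30 dpi; mortality followed to 53 dpi.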

[5] = Drug metabolism in dog liver microsomes assessed as UGT-mediated metabolism by measuring compound remaining at 5 uM incubated for 60 mins in presence of UDPGA by UPLC-MS analysis; format: ADME, Canis lupus familiaris; conditions: read-out: Stability; in short: as §1
[6] = Drug metabolism in dog liver microsomes assessed as UGT-mediated metabolism by measuring compound remaining at 5 uM incubated for 15 mins in presence of UDPGA by UPLC-MS analysis; format: ADME, Canis lupus familiaris; conditions: read-out: Stability; in short: as §1
Trypanosoma cruzi [7] = experiment: (§4) In vivo antitrypanosomal activity against Trypanosoma cruzi Y trypomastigotes infected in Swiss mouse assessed as reduction in parasitemia at 25 mg/kg, po administered twice daily via gavage for 5 days starting from 5 days post-infection in presence of cyclophosphamide by light microscopic method; format: functional, organism-based
In short: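 Infected mice were dosed orally at 25 mg/kg b.i.d. from 5 dpi, either for 5 days or for 15 days (3 × 5 days, 2 days apart). Mice with negative parasitemia up to 30 days post-treatment then received cyclophosphamide i.p. at 50 mg/kg/day. This was given in three cycles of 4 days, each followed by 3 drug-free days. Tail-vein blood parasitemia was then read by light microscopy.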

Trypanosoma cruzi [8] = experiment: Antitrypanosomal activity against Trypanosoma cruzi Y amastigotes infected in Swiss mouse primary cardiac cells incubated for 168 hrs with media replenishment for every 48 hrs followed by compound washout and measured after 168 hrs by light microscopic method; format: functional, organism-based
In short: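 Cardiac cells plated 24 h, then infected 24 h at 37 °C with Y-strain bloodstream trypomastigotes (parasite:host 10:1) and washed. Serial dilutions (up to 5 µM) for 168 h at 37 °C, drug medium renewed every 48 h. PBS rinse, 168 h drug-free. Giemsa-stained; infected cells and parasites per cell scored in 200 cells. EC50 from infection-index inhibition; two experiments, duplicate.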

Trypanosoma cruzi [9] = experiment: as §4, with “and measured 8 days post-infection” for “in presence of cyclophosphamide”, “method relative to control” for “method”; format: functional; parameters: scale not given: the % may be the effect or the level left
In short: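 Male Swiss Webster mice (18-20 g, six per group) were infected i.p. with 10⁴ Y-strain bloodstream trypomastigotes. Treatment began at 5 dpi, only in mice with detectable parasitemia. Dosing was 25 mg/kg b.i.d. by oral gavage for 5 days, using a 2.0 mg/mL formulation in 10% EtOH, 0.1 M citrate pH 3.02. Parasites in 5 μL tail-vein blood were counted microscopically up to 30 dpi, against vehicle-treated infected mice.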

[10] = Drug metabolism in dog liver microsomes assessed as CYP450-mediated metabolism by measuring parent compound remaining at 5 uM incubated for 60 mins in presence of NADPH by UPLC-MS analysis; format: ADME, Canis lupus familiaris; conditions: read-out: Stability; in short: as §1
[11] = Cytotoxicity against human MRC5 SV2 cells assessed as reduction in cell viability incubated for 3 days by resazurin dye based assay; conditions: MRC-5 SV2, 72 h
Trypanosoma cruzi [12] = experiment: Antitrypanosomal activity against Trypanosoma cruzi Y amastigotes infected in Swiss mouse primary cardiac cells replenished for every 48 hrs for 168 hrs by geimsa staining based assay; format: functional, organism-based
In short: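 Primary mouse cardiac cells infected 24 h at 37 °C with Y-strain bloodstream trypomastigotes (parasite:host 10:1), washed, then exposed 168 h at 37 °C to serial dilutions, medium with compound renewed every 48 h. Giemsa stained; infected cells and parasites per infected cell scored in 200 host cells. EC50 from inhibition of infection index; two independent determinations.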

[13] = Toxicity in Swiss Webster mouse infected with Trypanosoma cruzi Y trypomastigotes assessed as appearance of clinical symptoms at 25 mg/kg, po administered twice daily via gavage for 5 days starting from 5 days post-infection and measured daily up to 40 days post-infection; format: organism-based; conditions: in vivo; in short: as §2
[14] = biological target: UDP-glucuronosyltransferases (UGTs) (Homo sapiens, UniProt O60656+O75310+O75795+P06133+P0DTE4+P0DTE5+P16662+P19224+P22309+P22310+P35503+P35504+P36537+P54855+Q6UWM9+Q9BY64+Q9HAW7+Q9HAW8+Q9HAW9); experiment: Drug metabolism in human liver S9 fraction assessed as UGT-mediated metabolism by measuring compound remaining at 5 uM incubated for 15 mins in presence of UDPGA by UPLC-MS analysis; format: ADME, subcellular; conditions: read-out: Stability; in short: as §1
Trypanosoma cruzi [15] = experiment: In vivo antitrypanosomal activity against Trypanosoma cruzi Y trypomastigotes infected in Swiss mouse assessed as mouse survival at 25 mg/kg, po administered twice daily for 5 days with 2 days interval for 3 cycles and measured […]; format: functional, organism-based; in short: as §3
[16] = Drug metabolism in mouse liver microsomes assessed as UGT-mediated metabolism by measuring compound remaining at 5 uM incubated for 15 mins in presence of UDPGA by UPLC-MS analysis; format: ADME; conditions: read-out: Stability; in short: as §1
[17] = Drug metabolism in dog liver microsomes assessed as CYP450-mediated metabolism by measuring parent compound remaining at 5 uM measured immediately in presence of NADPH by UPLC-MS analysis; format: ADME, Canis lupus familiaris; conditions: read-out: Stability; in short: as §1

- remaining at 0 min, 5 µM [1]: 100%
- remaining at 1 h, 5 µM (Cytochrome P450): 92%
- remaining at 1 h, 5 µM [5]: 84%
- remaining at 0.25 h, 5 µM [6]: 94%
- EC50 (Trypanosoma cruzi [8]): > 5000 nM
- remaining at 1 h, 5 µM [10]: 92%
- EC50 (Trypanosoma cruzi [12]): 89 nM
- remaining at 0.25 h, 5 µM [14]: 99%
- remaining at 0.25 h, 5 µM [16]: 102%
- remaining at 0 min, 5 µM [17]: 100%
Structure (SMILES): Nc1ccnc2c1c(I)cn2[C@@H]1O[C@H](CO)[C@@H](O)[C@H]1O
- Activity [2]: Non-Toxic
- selectivity ratio [3]: > 1600
- Activity (Trypanosoma cruzi [4]): Active
- Activity (Trypanosoma cruzi [7]): inactive
- Activity (Trypanosoma cruzi [9]): 95%
- EC50 [11]: > 64000 nM
- Activity [13]: Non-Toxic
- Activity (Trypanosoma cruzi [15]): inactive
